Experimental data from ChEMBL document CHEMBL1139241, “Structure-activity relationship studies of a new series of imidazo[2,1-f]purinones as potent and selective A(3) adenosine receptor antagonists” (Bioorg Med Chem, 2008).

Columns and labels:
Adenosine receptor A3 = target: T1, Adenosine receptor A3 (Homo sapiens, UniProt P0DMS8); experiment: Displacement of [3H]MRE3008F20 from human cloned adenosine A3 receptor expressed in CHO cells; assay type: cell-based
T1 sequence (P0DMS8 whole entry): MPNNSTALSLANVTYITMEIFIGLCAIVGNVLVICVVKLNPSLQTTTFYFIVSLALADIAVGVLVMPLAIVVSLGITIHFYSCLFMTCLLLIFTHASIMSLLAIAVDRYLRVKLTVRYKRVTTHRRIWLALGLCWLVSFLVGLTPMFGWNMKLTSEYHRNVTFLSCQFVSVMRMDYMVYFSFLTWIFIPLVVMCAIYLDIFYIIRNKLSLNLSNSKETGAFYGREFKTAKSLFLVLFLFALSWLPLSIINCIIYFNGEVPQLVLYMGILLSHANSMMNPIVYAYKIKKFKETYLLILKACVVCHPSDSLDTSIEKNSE

Adenosine receptor A2b = target: T2, Adenosine receptor A2b (Homo sapiens, UniProt P29275); experiment: Antagonist activity at human cloned adenosine A2B cells expressed in CHO cells assessed as inhibition of NECA-stimulated cAMP production; assay type: functional, cell-based
T2 sequence (P29275 whole entry): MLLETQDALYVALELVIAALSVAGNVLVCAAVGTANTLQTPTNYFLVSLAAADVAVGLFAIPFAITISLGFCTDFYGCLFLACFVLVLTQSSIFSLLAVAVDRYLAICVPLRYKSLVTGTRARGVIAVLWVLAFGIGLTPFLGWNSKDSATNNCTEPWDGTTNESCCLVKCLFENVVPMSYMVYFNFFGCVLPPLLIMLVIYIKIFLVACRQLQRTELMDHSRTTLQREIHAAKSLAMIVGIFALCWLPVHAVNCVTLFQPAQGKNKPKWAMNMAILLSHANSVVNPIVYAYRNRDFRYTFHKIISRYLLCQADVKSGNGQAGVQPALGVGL
Summary of the method: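 CHO cells with human A2B receptor, trypsin-detached, 1×10^6 cells/assay, in buffered salt medium pH 7.4 with 2 IU/ml adenosine deaminase and Ro 20-1724, preincubated 10 min at 37 °C. Antagonism of 100 nM NECA-stimulated cAMP. Stopped with cold 6% TCA, ether-extracted, cAMP measured by [3H]cAMP competition protein binding. IC50 from sigmoid nonlinear regression, n = 4, mean ± SEM.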

Adenosine receptor A2a = Adenosine receptor A2a (Homo sapiens, UniProt P29274); experiment: Displacement of [3H]ZM241385 from human cloned adenosine A2A receptor expressed in CHO cells; assay type: cell-based
Sequence of Adenosine receptor A2a (P29274 whole entry): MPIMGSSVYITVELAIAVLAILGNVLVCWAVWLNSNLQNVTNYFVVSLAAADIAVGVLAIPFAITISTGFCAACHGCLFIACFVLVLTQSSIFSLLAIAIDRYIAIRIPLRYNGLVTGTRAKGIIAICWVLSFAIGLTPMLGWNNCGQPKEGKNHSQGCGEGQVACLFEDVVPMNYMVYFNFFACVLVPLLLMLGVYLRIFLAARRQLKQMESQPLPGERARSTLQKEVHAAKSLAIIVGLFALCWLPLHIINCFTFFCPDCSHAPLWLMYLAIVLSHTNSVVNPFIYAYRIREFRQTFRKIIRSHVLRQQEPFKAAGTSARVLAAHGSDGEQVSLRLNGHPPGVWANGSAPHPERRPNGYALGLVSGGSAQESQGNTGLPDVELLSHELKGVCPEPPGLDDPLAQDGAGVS

Adenosine receptor A1 = target: T3, Adenosine receptor A1 (Homo sapiens, UniProt P30542); experiment: Displacement of [3H]DPCPX from human cloned adenosine A1 receptor expressed in CHO cells; assay type: cell-based
T3 sequence (P30542 whole entry): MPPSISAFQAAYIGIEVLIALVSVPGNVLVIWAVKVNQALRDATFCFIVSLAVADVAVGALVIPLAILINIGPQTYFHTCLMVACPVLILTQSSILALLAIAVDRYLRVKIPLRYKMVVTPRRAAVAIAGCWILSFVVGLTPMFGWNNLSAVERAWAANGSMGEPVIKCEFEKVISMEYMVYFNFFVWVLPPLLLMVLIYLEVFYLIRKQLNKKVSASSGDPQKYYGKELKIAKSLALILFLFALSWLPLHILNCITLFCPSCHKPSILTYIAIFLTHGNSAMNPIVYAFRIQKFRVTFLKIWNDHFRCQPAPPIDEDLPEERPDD

Row | Ki (Adenosine receptor A3) [nM] | IC50 (Adenosine receptor A2b) [nM] | Ki (Adenosine receptor A2a) [nM] | Ki (Adenosine receptor A1) [nM] | Structure (SMILES)
1 | 38 | > 1000 | > 1000 | > 1000 | Cc1cn2c(nc3c2c(=O)n(CCO)c(=O)n3Cc2ccccc2)[nH]1
2 | 110 | > 1000 | > 1000 | > 1000 | Cc1cn2c(nc3c2c(=O)n(CCCO)c(=O)n3Cc2ccccc2)[nH]1
3 |  | > 1000 |  |  | CCCn1c(=O)c2c(nc3[nH]c(-c4ccc(F)cc4)cn32)n(Cc2ccccc2)c1=O
4 | 34 | > 1000 | > 1000 | > 1000 | CCCn1c(=O)c2c(nc3[nH]c(C)cn32)n(Cc2ccccn2)c1=O
5 | > 1000 | > 1000 | > 1000 | > 1000 | CCn1c(C)cn2c3c(=O)[nH]c(=O)n(Cc4ccccc4)c3nc12
6 | 20 | > 1000 | > 1000 | > 1000 | CCOC(=O)Cn1c(=O)c2c(nc3[nH]c(C)cn32)n(Cc2ccccc2)c1=O
7 | 5.13 | > 1000 | > 1000 | > 1000 | C=CCn1c(=O)c2c(nc3[nH]c(C)cn32)n(Cc2ccccc2)c1=O

The next lines start with the compound.

Row | Structure (SMILES) | Ki (Adenosine receptor A3) [nM] | IC50 (Adenosine receptor A2b) [nM] | Ki (Adenosine receptor A2a) [nM] | Ki (Adenosine receptor A1) [nM]
8 | Cn1c(=O)c2c(nc3[nH]c(-c4ccccc4)cn32)n(C)c1=O | > 1000 | > 1000 | > 1000 | > 1000
9 | Cc1cn2c3c(=O)[nH]c(=O)n(Cc4ccccc4)c3nc2n1C(C)CO (stereo not given) | > 1000 | > 1000 | > 1000 | > 1000
10 | CCCn1c(=O)c2c(nc3[nH]c(-c4ccc(OC)cc4)cn32)n(Cc2ccccc2)c1=O |  | > 1000 |  | 
11 | CCCn1c(=O)c2c(nc3[nH]c(C)cn32)n(Cc2cccnc2)c1=O | 57 | > 1000 | > 1000 | > 1000
12 | CCCn1c(=O)c2c(nc3n(CC)c(C)cn23)n(Cc2ccccc2)c1=O | 200 | > 1000 | > 1000 | > 1000
13 | Cc1cn2c(nc3c2c(=O)[nH]c(=O)n3Cc2ccccc2)[nH]1 | 148 | > 1000 | > 1000 | > 1000
14 | C#CCn1c(=O)c2c(nc3[nH]c(C)cn32)n(Cc2ccccc2)c1=O | 15 | > 1000 | > 1000 | > 1000
15 | CCCn1c(=O)c2c(nc3n2CC(c2ccccc2)=C3)n(Cc2ccccc2)c1=O |  | > 1000 |  | 
16 | CCCn1c(=O)c2c(nc3[nH]c(-c4ccccc4)cn32)n(Cc2ccccc2)c1=O |  | > 1000 |  | 
17 | CCCn1c(=O)c2c(nc3[nH]c(-c4ccc(-c5ccccc5)cc4)cn32)n(Cc2ccccc2)c1=O |  | > 1000 |  | 
18 | Cc1cn2c(nc3c2c(=O)n(CCN(C)C)c(=O)n3Cc2ccccc2)[nH]1 | 98 | > 1000 | > 1000 | > 1000
19 | CCCn1c(=O)c2c(nc3[nH]c(C)cn32)n(Cc2ccncc2)c1=O | 141 | > 1000 | > 1000 | > 1000
20 | CC(=O)Cn1c(=O)c2c(nc3[nH]c(C)cn32)n(Cc2ccccc2)c1=O | 182 | > 1000 | > 1000 | > 1000
